Measured values as given in ChEMBL document CHEMBL1139336, “Discovery of alpha-amidosulfones as potent and selective agonists of CB2: synthesis, SAR, and pharmacokinetic properties” (Bioorg Med Chem Lett, 2009).

Key:
[1] = biological target: T1, Cannabinoid receptor 2 (Homo sapiens, UniProt P34972); test: Agonist activity at human CB2 receptor expressed in SF9 cells assessed as inhibition of CP-55940-stimulated GTP binding
Summary of the method: (§1)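 Sf9 membranes co-expressing hCB1 or hCB2 with Gαi3 (Bmax 1.7 pmol/ml). Europium-GTP (10 nM) binding in 50 mM Hepes, 0.1% BSA, 10 mM MgCl2, 150 mM NaCl, GDP, 0.0005% saponin, 1% DMSO. Compound tested from 0.01 nM upward. Incubated 45 min at room temperature, then filtered and washed; fluorescence read at 615 nm. 3 micromolar CP55940 defines 100% efficacy.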

[2] = biological target: T1, Cannabinoid receptor 2; test: Agonist activity at human CB2 receptor expressed in SF9 cells assessed as inhibition of CP-55940-stimulated GTP binding relative to control
Summary of the method: (§2)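 Sf9 insect-cell membranes co-expressing hCB1 or hCB2 with Gαi3 (Bmax 1.7 pmol/ml). Compound added in 50 mM Hepes/0.1% BSA to buffer with 10 mM MgCl2, 150 mM NaCl, GDP, 10 nM GTP-Europium and 0.0005% saponin. Final DMSO was 1%. Incubated 45 min at room temperature, then filtered, washed and read by fluorescence at 615 nm. 3 µM CP55940 set 100% efficacy. Logistic fit, n = 2–20.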

[3] = biological target: T2, Cannabinoid receptor 1 (Homo sapiens, UniProt P21554); test: Agonist activity at human CB1 receptor expressed in SF9 cells assessed as inhibition of CP-55940-stimulated GTP binding; summary of the method: as §1
[4] = biological target: T2, Cannabinoid receptor 1; test: Agonist activity at human CB1 receptor expressed in SF9 cells assessed as inhibition of CP-55940-stimulated GTP binding relative to control; summary of the method: as §2
[5] = biological target: T2, Cannabinoid receptor 1; test: Agonist activity at human CB1 receptor; assay type: functional
[6] = biological target: T2, Cannabinoid receptor 1; test: Agonist activity at human CB1 receptor relative to control; assay type: functional
[7] = biological target: T1, Cannabinoid receptor 2; test: Agonist activity at human CB2 receptor expressed in CHO cells assessed as suppression of forskolin-stimulated cAMP accumulation; assay type: functional, cell-based
Summary of the method: (§3)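 Forskolin-induced cAMP measured in CHO cells expressing human CB1 or CB2. EC50 from a logistic fit of the concentration–response curve. Emax taken as the maximum of the dose–response. Means of n = 2–20 independent measurements.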

[8] = organism: Homo sapiens; test: Selectivity for human CB2 receptor over human CB1 receptor
[9] = biological target: T1, Cannabinoid receptor 2; test: Agonist activity at human CB2 receptor expressed in CHO cells assessed as suppression of forskolin-stimulated cAMP accumulation relative to control; assay type: functional, cell-based
Summary of the method: (§4)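 CHO cells expressing human CB1 or CB2. Read-out was suppression of forskolin-induced cAMP production in whole cells. Emax was taken as the maximum of the dose–response curve. Values are means of n = 2–20 independent measurements, derived by logistic fit.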

[10] = biological target: T2, Cannabinoid receptor 1; test: Agonist activity at human CB1 receptor expressed in CHO cells assessed as suppression of forskolin-stimulated cAMP accumulation; assay type: functional, cell-based; summary of the method: as §3
[11] = biological target: T2, Cannabinoid receptor 1; test: Agonist activity at human CB1 expressed in CHO cells receptor assessed as suppression of forskolin-stimulated cAMP accumulation relative to control; assay type: functional, cell-based; summary of the method: as §4
[12] = Cmax in Sprague-Dawley rat at 10 mg/kg, po; assay type: ADME, organism-based; design: dose 10 mg/kg, route oral; conditions: in vivo
Summary of the method: (§5)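 Oral dose of 10 mg/kg in a 2% HPMC, 1% Tween 80 vehicle given to Sprague–Dawley rats; n = 3 animals.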

[13] = Protein binding in rat plasma; assay type: ADME, cell-free; conditions: read-out: PPB (converted)
[14] = test system: Rattus norvegicus; test: Tmax in Sprague-Dawley rat at 10 mg/kg, po; assay type: ADME, organism-based; design: dose 10 mg/kg, route oral; conditions: in vivo; summary of the method: as §5
[15] = Protein binding in human plasma; assay type: ADME, cell-free; conditions: read-out: PPB (converted)
[16] = Intrinsic clearance in human liver microsomes; assay type: ADME, Microsome
[17] = Half life in Sprague-Dawley rat at 0.5 mg/kg, iv; assay type: ADME, organism-based; design: dose 0.5 mg/kg, route intravenous; conditions: in vivo
Summary of the method: (§6)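 Single intravenous dose of 0.5 mg/kg given as a solution in DMSO to Sprague–Dawley rats; n = 2 animals.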

[18] = Intrinsic clearance in rat liver microsomes; assay type: ADME, Microsome
[19] = AUC (0 to infinity) in Sprague-Dawley rat at 10 mg/kg, po; assay type: ADME, organism-based; design: time infinity, dose 10 mg/kg, route oral; conditions: plasma; summary of the method: as §5
[20] = Oral bioavailability in Sprague-Dawley rat at 10 mg/kg; assay type: ADME, organism-based; conditions: in vivo; summary of the method: as §5
[21] = Volume of distribution at steady state in Sprague-Dawley rat at 0.5 mg/kg, iv; assay type: ADME, organism-based; design: dose 0.5 mg/kg, route intravenous; conditions: in vivo, read-out: Vdss; summary of the method: as §6
[22] = Clearance in Sprague-Dawley rat at 0.5 mg/kg, iv; assay type: ADME, organism-based; design: dose 0.5 mg/kg, route intravenous; conditions: in vivo; summary of the method: as §6
[23] = biological target: T1, Cannabinoid receptor 2; test: Agonist activity at human CB2 receptor; assay type: functional
[24] = biological target: T1, Cannabinoid receptor 2; test: Agonist activity at human CB2 receptor relative to control; assay type: functional

T1 sequence (P34972 whole entry): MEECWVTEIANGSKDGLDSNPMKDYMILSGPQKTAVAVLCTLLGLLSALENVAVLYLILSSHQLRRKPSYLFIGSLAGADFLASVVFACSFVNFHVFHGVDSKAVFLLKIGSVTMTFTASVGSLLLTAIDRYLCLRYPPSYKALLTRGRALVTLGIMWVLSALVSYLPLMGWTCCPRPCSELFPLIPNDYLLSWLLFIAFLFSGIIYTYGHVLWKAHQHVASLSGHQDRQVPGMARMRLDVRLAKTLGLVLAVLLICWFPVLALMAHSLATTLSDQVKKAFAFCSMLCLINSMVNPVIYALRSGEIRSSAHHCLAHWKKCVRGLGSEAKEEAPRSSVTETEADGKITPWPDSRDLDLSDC
T2 sequence (P21554 whole entry): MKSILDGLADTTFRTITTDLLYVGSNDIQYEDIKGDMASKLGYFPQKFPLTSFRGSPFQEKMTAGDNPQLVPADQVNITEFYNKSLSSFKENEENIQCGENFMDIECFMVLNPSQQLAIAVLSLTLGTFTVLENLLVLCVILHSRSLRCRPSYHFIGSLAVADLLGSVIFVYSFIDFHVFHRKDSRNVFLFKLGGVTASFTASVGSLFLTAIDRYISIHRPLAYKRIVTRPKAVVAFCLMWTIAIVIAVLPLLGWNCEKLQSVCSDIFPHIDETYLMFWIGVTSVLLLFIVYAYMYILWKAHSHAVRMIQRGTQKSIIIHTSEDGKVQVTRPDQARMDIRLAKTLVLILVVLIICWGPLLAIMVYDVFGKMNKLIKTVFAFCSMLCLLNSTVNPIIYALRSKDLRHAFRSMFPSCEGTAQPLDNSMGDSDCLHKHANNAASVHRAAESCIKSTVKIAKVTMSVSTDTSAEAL

SMILES	EC50 [1] [nM]	Emax [2] [%]	EC50 [3] [nM]	Emax [4] [%]	EC50 [7] [nM]	Emax [9] [%]	EC50 [10] [nM]	Emax [11] [%]	other results
Cc1cc(NC(=O)C(C)(C)S(=O)(=O)c2ccc(Cl)cc2)no1	3860	19	> 10000	1					
Cc1cnc(NC(=O)C(C)(C)S(=O)(=O)c2ccc(Cl)cc2)s1	> 10000	4	> 10000	7					
CC(C)(C(=O)Nc1cnc2ccccc2c1)S(=O)(=O)c1ccc(F)cc1Cl	104	108	> 10000	7					
CCn1c2ccccc2c2cc(NC(=O)CCc3nc(-c4ccccc4F)no3)ccc21									EC50 [5]: > 2000 nM; Emax [6]: 2%
CC(C)(C(=O)Nc1cnc2ccccc2c1)S(=O)(=O)c1ccc(C(F)(F)F)cc1	96	88	710	86	8	96	82	93	Selectivity ratio [8]: 10
CC1(c2nnc(NC(=O)C(C)(C)S(=O)(=O)c3ccc(Cl)cc3)s2)CCOC1 (stereo not given)	216	99	> 10000	10					
CC(C)(C(=O)Nc1ccc(Cl)c(C(F)(F)F)c1)S(=O)(=O)c1ccc(Cl)cc1	20	102	700000	22	5	96	> 2000	39	Cmax [12]: 560 ng/mL; fraction unbound [13]: 0.003; Tmax [14]: 1.7%; fraction unbound [15]: 0.002; microsomal CLint [16]: 14 µL/min/mg; half-life [17]: 14 h; microsomal CLint [18]: 14 µL/min/mg; AUC(0-inf) [19]: 9680 ng·h/mL; bioavailability [20]: 52%; Vd [21]: 9.3 L/kg; clearance [22]: 9 mL/min/kg
CC(C)(C(=O)NCc1ccccc1)S(=O)(=O)c1ccc(Cl)cc1	> 10000	0	> 10000	7					
CC(C)(C(=O)Nc1cnc2ccccc2c1)S(=O)(=O)c1ccc(F)cc1	109	102	2780	22	33	97	> 2000	19	
CC(C)(C(=O)Nc1ccc(Cl)cc1C#N)S(=O)(=O)c1ccc(Cl)cc1	> 10000	14	> 10000	0					
O=C(Nc1cnc2ccccc2c1)C1(S(=O)(=O)c2ccccc2)CC1									EC50 [23]: 4 nM; EC50 [5]: > 10000 nM; Emax [6]: 6%; Emax [24]: 31%
CC(C)(C(=O)Nc1ccc(Cl)c(-c2ccco2)c1)S(=O)(=O)c1ccc(Cl)cc1	4	101	96	82	5	101	230	98	
CC(C)(C(=O)Nc1ccc(Cl)c(Br)c1)S(=O)(=O)c1ccc(Cl)cc1	86	77	> 10000	7					
CC(C)(C(=O)Nc1cccc(C(F)(F)F)c1)S(=O)(=O)c1ccc(Cl)cc1	170	89	> 10000	15	35	93	> 1000	21	
CCn1c2ccccc2c2cc(NC(=O)C3(S(=O)(=O)c4ccccc4)CC3)ccc21									EC50 [23]: 8 nM; EC50 [5]: 390 nM; Emax [6]: 40%; Emax [24]: 95%
Cn1nc(C(C)(C)C)cc1NC(=O)C(C)(C)S(=O)(=O)c1ccc(Cl)cc1	26	104	223000	37	25	92	> 2000	12	Cmax [12]: 971 ng/mL; fraction unbound [13]: 0.06; Tmax [14]: 0.67%; fraction unbound [15]: 0.064; microsomal CLint [16]: 14 µL/min/mg; half-life [17]: 1.9 h; microsomal CLint [18]: 20 µL/min/mg; AUC(0-inf) [19]: 3570 ng·h/mL; bioavailability [20]: 43%; Vd [21]: 2 L/kg; clearance [22]: 20 mL/min/kg
Cc1ccc(-c2cncc(NC(=O)C(C)(C)S(=O)(=O)c3ccc(Cl)cc3)c2)s1	9	102	322	80	5	99	331	106	
CC(C)(C(=O)NCc1ccc(F)c(Cl)c1)S(=O)(=O)c1ccc(Cl)cc1	1300	76	> 10000	2					
CC(C)(C(=O)Nc1cnc2ccccc2c1)S(=O)(=O)c1ccc(Cl)cc1	57	90	1680	47	13	93	> 1000	47	
CC(C)(C)c1cc(NC(=O)C(C)(C)S(=O)(=O)c2ccc(Cl)cc2)no1	29	99	1920	57	11	85	> 2000	23	
Cc1ccccc1-c1nnc(NC(=O)C(C)(C)S(=O)(=O)c2ccc(Cl)cc2)s1	189	81	1650	48					
CC(C)(C(=O)Nc1cnc2ccccc2c1)S(=O)(=O)c1ccc(C(F)(F)F)cc1Cl	19	94	1570	71	73	94	> 2000	41	
CC(C)(C(=O)Nc1ccc(Cl)cc1OC(F)(F)F)S(=O)(=O)c1ccc(Cl)cc1	1620	44	> 10000	2					
CC(C)(C(=O)Nc1ccc(C(F)(F)F)cc1)S(=O)(=O)c1ccc(Cl)cc1	115	77	> 10000	14	57	93	> 1000	19	
COc1ccc(S(=O)(=O)C(C)(C)C(=O)Nc2cnc3ccccc3c2)c(Cl)c1	148	91	> 10000	12					
